Molecular target: Tumor necrosis factor (Homo sapiens, UniProt P01375)
Assay: TNF-alpha production in PBMC by ELISA method
Method in brief: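 Human PBMC were isolated from heparinized blood by ficoll-histopaque and plated at […] cells/mL in RPMI 1640 with 20% autologous plasma and glutamine. Compound at 2X concentration was added in equal volume, 60 min preincubation, then LPS 10 ug/mL final. Supernatant was taken at 18 h for sandwich ELISA (mouse capture, rabbit detection, poly-HRP). IC50 is the concentration inhibiting TNFa production by 50% of control.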

Sequence of Tumor necrosis factor (P01375 whole entry): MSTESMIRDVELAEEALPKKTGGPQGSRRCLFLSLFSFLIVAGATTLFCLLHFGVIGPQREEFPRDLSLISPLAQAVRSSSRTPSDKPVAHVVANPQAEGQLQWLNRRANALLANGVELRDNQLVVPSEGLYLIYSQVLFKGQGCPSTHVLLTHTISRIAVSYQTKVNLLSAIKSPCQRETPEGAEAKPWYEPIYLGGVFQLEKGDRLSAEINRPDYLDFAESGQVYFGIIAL

SMILES	IC50 [µM]
COc1ccc([C@@H]2CNC(=O)C2)cc1OC1CCCC1 (racemic) [Adeo]	12
CC(=O)CCCCn1c(=O)c2c(ncn2C)n(C)c1=O [1-(5-Oxohexyl)theobromine (pentoxifylline)]	85
CCOC(=O)CCn1c(=O)c2c(ncn2C)n(C)c1=O [3-(3,7-Dimethyl-2,6-dioxo-2,3,6,7-tetrahydro-purin-1-yl)-propionic acid ethyl ester]	10
CCOC(=O)CCCn1c(=O)c2nccnc2n(Cc2ccccc2)c1=O [4-(1-Benzyl-2,4-dioxo-1,4-dihydro-2H-pteridin-3-yl)-butyric acid ethyl ester]	175
CCCCn1c(=O)n(CCCC(=O)OCC)c(=O)c2nccnc21 [4-(1-Butyl-2,4-dioxo-1,4-dihydro-2H-pteridin-3-yl)-butyric acid ethyl ester]	15
CCOC(=O)CCCn1c(=O)c2nccnc2n(CC(C)C)c1=O [4-(1-Isobutyl-2,4-dioxo-1,4-dihydro-2H-pteridin-3-yl)-butyric acid ethyl ester]	20
CCOC(=O)CCCn1c(=O)c2nccnc2n(C)c1=O [4-(1-Methyl-2,4-dioxo-1,4-dihydro-2H-pteridin-3-yl)-butyric acid ethyl ester]	12
Cn1c(=O)n(CCCC(=O)O)c(=O)c2nccnc21 [4-(1-Methyl-2,4-dioxo-1,4-dihydro-2H-pteridin-3-yl)-butyric acid]	> 200
CCOC(=O)CCCn1c(=O)c2ccccc2n(C)c1=O [4-(1-Methyl-2,4-dioxo-1,4-dihydro-2H-quinazolin-3-yl)-butyric acid ethyl ester]	55
Cn1c(=O)n(CCCC(=O)O)c(=O)c2ccccc21 [4-(1-Methyl-2,4-dioxo-1,4-dihydro-2H-quinazolin-3-yl)-butyric acid]	> 200
CCOC(=O)CCCn1c(=O)c2nc(-c3ccccc3)cnc2n(C)c1=O [4-(1-Methyl-2,4-dioxo-6-phenyl-1,4-dihydro-2H-pteridin-3-yl)-butyric acid ethyl ester]	> 200
CCCCCn1c(=O)n(CCCC(=O)OCC)c(=O)c2nccnc21 [4-(2,4-Dioxo-1-pentyl-1,4-dihydro-2H-pteridin-3-yl)-butyric acid ethyl ester]	16
CCCn1c(=O)n(CCCC(=O)OCC)c(=O)c2nccnc21 [4-(2,4-Dioxo-1-propyl-1,4-dihydro-2H-pteridin-3-yl)-butyric acid ethyl ester]	5
CCCn1c(=O)n(CCCC(=O)O)c(=O)c2nccnc21 [4-(2,4-Dioxo-1-propyl-1,4-dihydro-2H-pteridin-3-yl)-butyric acid]	> 200
CCOC(=O)CCCn1c(=O)c2c(ncn2C)n(C)c1=O [4-(3,7-Dimethyl-2,6-dioxo-2,3,6,7-tetrahydro-purin-1-yl)-butyric acid ethyl ester]	6
Cn1cnc2c1c(=O)n(CCCC(=O)O)c(=O)n2C [4-(3,7-Dimethyl-2,6-dioxo-2,3,6,7-tetrahydro-purin-1-yl)-butyric acid]	> 200
COC(=O)c1ccc(Cn2c(=O)c3c(ncn3C)n(C)c2=O)cc1 [4-(3,7-Dimethyl-2,6-dioxo-2,3,6,7-tetrahydro-purin-1-ylmethyl)-benzoic acid methyl ester]	> 200

SMILES	IC50 [µM]
CCCCOc1cc(C[C@@H]2CNC(=O)N2)ccc1OC [4-(3-Butoxy-4-methoxy-benzyl)-imidazolidin-2-one]	50
CCOC(=O)CCCn1c(=O)c2nsnc2n(C)c1=O [4-(4-Methyl-5,7-dioxo-4,5-dihydro-7H-[1,2,5]thiadiazolo[3,4-d]pyrimidin-6-yl)-butyric acid ethyl ester]	25
Cn1c(=O)n(CCCC(=O)O)c(=O)c2nsnc21 [4-(4-Methyl-5,7-dioxo-4,5-dihydro-7H-[1,2,5]thiadiazolo[3,4-d]pyrimidin-6-yl)-butyric acid]	> 200
CCCn1c(=O)n(CCCC(=O)OCC)c(=O)c2nsnc21 [4-(5,7-Dioxo-4-propyl-4,5-dihydro-7H-[1,2,5]thiadiazolo[3,4-d]pyrimidin-6-yl)-butyric acid ethyl ester]	18
CCOC(=O)CCCn1c(=O)c2nc(CC)c(CC)nc2n(C)c1=O [4-(6,7-Diethyl-1-methyl-2,4-dioxo-1,4-dihydro-2H-pteridin-3-yl)-butyric acid ethyl ester]	130
CCCn1c(=O)n(CCCC(=O)OCC)c(=O)c2c1ncn2C [4-(7-Methyl-2,6-dioxo-3-propyl-2,3,6,7-tetrahydro-purin-1-yl)-butyric acid ethyl ester]	5
CCOC(=O)CCCn1c(=O)c2c(nc(Br)n2C)n(C)c1=O [4-(8-Bromo-3,7-dimethyl-2,6-dioxo-2,3,6,7-tetrahydro-purin-1-yl)-butyric acid ethyl ester]	60
COC(=O)c1ccc(Cn2c(=O)c3c(nc(Br)n3C)n(C)c2=O)cc1 [4-(8-Bromo-3,7-dimethyl-2,6-dioxo-2,3,6,7-tetrahydro-purin-1-ylmethyl)-benzoic acid methyl ester]	> 200
CCOC(=O)CCCn1c(=O)c2c([nH]c(=S)n2C)n(C)c1=O [4-(8-Mercapto-3,7-dimethyl-2,6-dioxo-2,3,6,7-tetrahydro-purin-1-yl)-butyric acid ethyl ester]	100
CCOC(=O)c1ccc(Cn2c(=O)c3c([nH]c(=S)n3C)n(C)c2=O)cc1 [4-(8-Mercapto-3,7-dimethyl-2,6-dioxo-2,3,6,7-tetrahydro-purin-1-ylmethyl)-benzoic acid ethyl ester]	> 200
CCOC(=O)CCCn1c(=O)c2nccnc2n(C2CCOC2)c1=O (stereo not drawn) [4-[2,4-Dioxo-1-(tetrahydro-furan-3-yl)-1,4-dihydro-2H-pteridin-3-yl]-butyric acid ethyl ester]	19
CCOC(=O)CCCCn1c(=O)c2c(ncn2C)n(C)c1=O [5-(3,7-Dimethyl-2,6-dioxo-2,3,6,7-tetrahydro-purin-1-yl)-pentanoic acid ethyl ester]	11
CCCCCCCn1c(=O)c2nsnc2n(C)c1=O [6-Heptyl-4-methyl-4H-[1,2,5]thiadiazolo[3,4-d]pyrimidine-5,7-dione]	75
Cn1c(=O)[nH]c(=O)c2[nH]c(=S)[nH]c21 [8-Mercapto-3-methyl-3,7-dihydro-purine-2,6-dione]	> 200
CCOC(=O)Cn1c(=O)c2c(ncn2C)n(C)c1=O [(3,7-Dimethyl-2,6-dioxo-2,3,6,7-tetrahydro-purin-1-yl)-acetic acid ethyl ester]	200
COC(=O)/C=C\Cn1c(=O)c2nccnc2n(C)c1=O [(Z)-4-(1-Methyl-2,4-dioxo-1,4-dihydro-2H-pteridin-3-yl)-but-2-enoic acid methyl ester]	25
